Measured values published in ChEMBL document CHEMBL4043201, “Conjugates of 18β-glycyrrhetinic acid derivatives with 3-(1H-benzo[d]imidazol-2-yl)propanoic acid as Pin1 inhibitors displaying anti-prostate cancer ability” (Bioorg Med Chem, 2017).

Experiments:
PC-3 = experiment: Antiproliferative activity against human PC3 cells assessed as inhibition of cell growth incubated for 96 hrs by MTT assay; assay type: functional; conditions: PC-3, 96 h
Outline: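 PC-3 cells grown in RPMI1640 with 10% heat-inactivated FBS, seeded at 2×10^4 cells/well and kept 24 h at 37 °C in 5% CO2. Compounds were then added at various concentrations for 96 h. MTT (2 mg/mL) was added for a further 4 h, cells dissolved in DMSO, and A570 read. Growth was treated/untreated cell number, with GI50 calculated from inhibition ratios. Mean of three independent runs.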

LNCaP = experiment: Antiproliferative activity against human LNCAP cells assessed as inhibition of cell growth incubated for 96 hrs by MTT assay; assay type: functional
Outline: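 MTT growth assay. Cells seeded at 2×10^4 per well and held 24 h at 37 °C under 5% CO2 before compound was added at a range of concentrations. Exposure lasted 96 h, then 2 mg/mL MTT was added for 4 h. Cells were dissolved in DMSO and absorbance read at 570 nm. Growth was taken as treated/untreated cell number. GI50 was derived from the inhibition ratios. Three independent experiments, mean reported.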

[1] = molecular target: T1, Peptidyl-prolyl cis-trans isomerase NIMA-interacting 1 (Homo sapiens, UniProt Q13526); experiment: Inhibition of Pin1 (unknown origin) assessed as reduction in peptidyl-prolyl isomerase activity at 10 uM incubated for 30 mins using Suc-Ala-Glu-cis-Pro-Phe-4-nitroanilide substrate by protease coupled assay
Outline: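 Commercial Pin1 in 35 mM HEPES pH 7.8 was pre-equilibrated with compound (DMSO solutions) for 30 min at 10 °C. Ice-cold chymotrypsin (stock 60 mg/mL in 0.001 M HCl) was added, then Suc-Ala-Glu-cis-Pro-Phe-4-nitroanilide in 0.47 mol/L LiCl/trifluoroethanol was added to start the reaction. Absorbance at 390 nm was monitored for 90 s at 10 °C.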

[2] = molecular target: T1, Peptidyl-prolyl cis-trans isomerase NIMA-interacting 1; experiment: Inhibition of Pin1 (unknown origin) assessed as reduction in peptidyl-prolyl isomerase activity incubated for 30 mins using Suc-Ala-Glu-cis-Pro-Phe-4-nitroanilide substrate by protease coupled assay
[3] = molecular target: T1, Peptidyl-prolyl cis-trans isomerase NIMA-interacting 1; experiment: Inhibition of Pin1 in human PC3 cells assessed as reduction in Cyclin D1 protein level at 10 to 30 uM incubated for 24 hrs by Western blot method; assay type: cell-based
Outline: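 PC-3 cells were treated 24 h with compound at 10, 20 or 30 μM, with DMSO as control. Cells were lysed in RIPA buffer with protease inhibitors, and 40 μg protein was run on 10% SDS-PAGE and blotted to nitrocellulose. Ponceau S was used as a loading check. Membranes were blocked in 5% milk and probed overnight at 4 °C with anti-cyclin D1 and β-actin, with secondary antibody 1 h at 37 °C. ECL detection.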

T1 sequence (Q13526 whole entry): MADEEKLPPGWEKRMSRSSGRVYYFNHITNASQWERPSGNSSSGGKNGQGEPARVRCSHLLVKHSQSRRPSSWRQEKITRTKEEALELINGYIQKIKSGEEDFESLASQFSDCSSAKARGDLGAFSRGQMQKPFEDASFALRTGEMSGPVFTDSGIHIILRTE

## CC1(C)C(=O)CC[C@]2(C)[C@H]3CC=C4[C@@H]5C[C@@](C)(C(=O)OCCCn6c(CCC(=O)O)nc7ccccc76)CC[C@]5(C)CC[C@@]4(C)[C@]3(C)CC[C@@H]12
PC-3
  GI50: 13 µM
LNCaP
  GI50: 19.7 µM
[1]
  inhibition: 98%
[2]
  IC50: 3.8 µM

## CC(=O)O[C@H]1CC[C@]2(C)[C@H]3C(=O)C=C4[C@@H]5C[C@@](C)(C(=O)NCCn6c(CCC(=O)O)nc7ccccc76)CC[C@]5(C)CC[C@@]4(C)[C@]3(C)CC[C@H]2C1(C)C
PC-3
  GI50: > 50 µM
LNCaP
  GI50: > 50 µM
[1]
  inhibition: 27%
[2]
  IC50: > 10 µM

## CC1(C)[C@@H](O)CC[C@]2(C)[C@H]3C(=O)C=C4[C@@H]5C[C@@](C)(C(=O)OCCn6c(CCC(=O)O)nc7ccccc76)CC[C@]5(C)CC[C@@]4(C)[C@]3(C)CC[C@@H]12
PC-3
  GI50: > 50 µM
LNCaP
  GI50: > 50 µM
[1]
  inhibition: 60%

## CC(=O)O[C@H]1CC[C@]2(C)[C@H]3CC=C4[C@@H]5C[C@@](C)(C(=O)OCCn6c(CCC(=O)O)nc7ccccc76)CC[C@]5(C)CC[C@@]4(C)[C@]3(C)CC[C@H]2C1(C)C
PC-3
  GI50: 10.9 µM
LNCaP
  GI50: 13.3 µM
[1]
  inhibition: 94%
[2]
  IC50: 4.79 µM

## COC(=O)[C@@]1(C)CC[C@]2(C)CC[C@]3(C)C(=CC(=O)[C@@H]4[C@@]5(C)CC[C@H](OC(=O)CCn6c(CCC(=O)O)nc7ccccc76)C(C)(C)[C@@H]5CC[C@]43C)[C@@H]2C1
PC-3
  GI50: 16.1 µM
LNCaP
  GI50: 26.6 µM
[1]
  inhibition: 88%

## CC(=O)O[C@H]1CC[C@]2(C)[C@H]3C(=O)C=C4[C@@H]5C[C@@](C)(C(=O)NCCCn6c(CCC(=O)O)nc7ccccc76)CC[C@]5(C)CC[C@@]4(C)[C@]3(C)CC[C@H]2C1(C)C
PC-3
  GI50: > 50 µM
LNCaP
  GI50: > 50 µM
[1]
  inhibition: 50%

## CC1(C)[C@@H](O)CC[C@]2(C)[C@H]3CC=C4[C@@H]5C[C@@](C)(C(=O)OCCn6c(CCC(=O)O)nc7ccccc76)CC[C@]5(C)CC[C@@]4(C)[C@]3(C)CC[C@@H]12
PC-3
  GI50: > 50 µM
LNCaP
  GI50: > 50 µM
[1]
  inhibition: 54%

## CC(=O)O[C@H]1CC[C@]2(C)[C@H]3C(=O)C=C4[C@@H]5C[C@@](C)(C(=O)OCCCn6c(CCC(=O)O)nc7ccccc76)CC[C@]5(C)CC[C@@]4(C)[C@]3(C)CC[C@H]2C1(C)C
PC-3
  GI50: 11.8 µM
LNCaP
  GI50: 15.5 µM
[1]
  inhibition: 100%
[2]
  IC50: 1.33 µM

## CC1(C)C(=O)CC[C@]2(C)[C@H]3C(=O)C=C4[C@@H]5C[C@@](C)(C(=O)NCCCn6c(CCC(=O)O)nc7ccccc76)CC[C@]5(C)CC[C@@]4(C)[C@]3(C)CC[C@@H]12
PC-3
  GI50: > 50 µM
LNCaP
  GI50: > 50 µM
[1]
  inhibition: 28%
[2]
  IC50: > 10 µM

## CC1(C)[C@@H](O)CC[C@]2(C)[C@H]3CC=C4[C@@H]5C[C@@](C)(C(=O)OCCCn6c(CCC(=O)O)nc7ccccc76)CC[C@]5(C)CC[C@@]4(C)[C@]3(C)CC[C@@H]12
PC-3
  GI50: 25.6 µM
LNCaP
  GI50: 42.7 µM
[1]
  inhibition: 100%
[2]
  IC50: 2.82 µM

## CC1(C)[C@@H](O)CC[C@]2(C)[C@H]3C(=O)C=C4[C@@H]5C[C@@](C)(C(=O)O)CC[C@]5(C)CC[C@@]4(C)[C@]3(C)CC[C@@H]12 [ENOXOLONE]
PC-3
  GI50: 95.7 µM
[1]
  inhibition: 34%
[2]
  IC50: > 10 µM

## CC1(C)C(=O)CC[C@]2(C)[C@H]3C(=O)C=C4[C@@H]5C[C@@](C)(C(=O)NCCn6c(CCC(=O)O)nc7ccccc76)CC[C@]5(C)CC[C@@]4(C)[C@]3(C)CC[C@@H]12
PC-3
  GI50: > 50 µM
LNCaP
  GI50: > 50 µM
[1]
  inhibition: 38%
[2]
  IC50: > 10 µM

## CC1(C)C(=O)CC[C@]2(C)[C@H]3C(=O)C=C4[C@@H]5C[C@@](C)(C(=O)OCCCn6c(CCC(=O)O)nc7ccccc76)CC[C@]5(C)CC[C@@]4(C)[C@]3(C)CC[C@@H]12
PC-3
  GI50: 35.6 µM
LNCaP
  GI50: 29.3 µM
[1]
  inhibition: 77%

## O=C1C=CC(=O)c2c(O)cccc21 [JUGLONE]
PC-3
  GI50: 4.77 µM
[1]
  inhibition: 44%
[2]
  IC50: 10.8 µM

## O=C(O)CCc1nc2ccccc2[nH]1 [PROCODAZOLE]
PC-3
  GI50: > 50 µM
LNCaP
  GI50: > 50 µM
[1]
  inhibition: 23%

## CC1(C)[C@@H](O)CC[C@]2(C)[C@H]3C(=O)C=C4[C@@H]5C[C@@](C)(C(=O)OCCCn6c(CCC(=O)O)nc7ccccc76)CC[C@]5(C)CC[C@@]4(C)[C@]3(C)CC[C@@H]12
PC-3
  GI50: > 50 µM
LNCaP
  GI50: > 50 µM
[1]
  inhibition: 40%
[2]
  IC50: > 10 µM

## CC1(C)C(=O)CC[C@]2(C)[C@H]3C(=O)C=C4[C@@H]5C[C@@](C)(C(=O)OCCn6c(CCC(=O)O)nc7ccccc76)CC[C@]5(C)CC[C@@]4(C)[C@]3(C)CC[C@@H]12
PC-3
  GI50: 39.9 µM
LNCaP
  GI50: 48.9 µM
[1]
  inhibition: 63%

## COC(=O)[C@@]1(C)CC[C@]2(C)CC[C@]3(C)C(=CC(=O)[C@@H]4[C@@]5(C)CC[C@H](OC(=O)Cn6c(CCC(=O)O)nc7ccccc76)C(C)(C)[C@@H]5CC[C@]43C)[C@@H]2C1
PC-3
  GI50: 7.8 µM
LNCaP
  GI50: 13.2 µM
[1]
  inhibition: 100%
[2]
  IC50: 1.07 µM
[3]
  inhibition: Dose-dependent effect

## CC(=O)O[C@H]1CC[C@]2(C)[C@H]3C(=O)C=C4[C@@H]5C[C@@](C)(C(=O)OCCn6c(CCC(=O)O)nc7ccccc76)CC[C@]5(C)CC[C@@]4(C)[C@]3(C)CC[C@H]2C1(C)C
PC-3
  GI50: 27.4 µM
LNCaP
  GI50: 24.4 µM
[1]
  inhibition: 100%
[2]
  IC50: 1.06 µM

## CC1(C)C(=O)CC[C@]2(C)[C@H]3CC=C4[C@@H]5C[C@@](C)(C(=O)OCCn6c(CCC(=O)O)nc7ccccc76)CC[C@]5(C)CC[C@@]4(C)[C@]3(C)CC[C@@H]12
PC-3
  GI50: 18.4 µM
LNCaP
  GI50: 25.8 µM
[1]
  inhibition: 69%
